Published values pooled from the literature.
Lines come from different studies, so protocols differ. pEC50, pIC50: −log10 of the molar value.
Observed: cell growth or viability

SMILES	cell line	method	concentration	time	quantity	result
C[C@H](Nc1ccc2c(c1)OCCn1cc(N3C(=O)OC[C@H]3C(F)F)nc1-2)C(N)=O	HGC-27	ATP luminescence	–	5 days	pEC50	6.92
Cc1n[nH]c2ccc3nc(-c4ccc(C(=O)NCCN(C)C)cc4)c4c(c3c12)CCCC4	Kasumi 1	–	–	72 h	GI50	148 nM
Cc1nc(Nc2ncc(C(=O)Nc3c(C)cccc3Cl)s2)cc(N2CC[C@H](O)C2)n1	Toledo	ATP luminescence	10 µM	72 h	inhibition	50%
CCN(CC)c1ccc(C=NNC(=O)CSc2nc3ccccc3c(=O)n2Cc2ccc(S(N)(=O)=O)cc2)c(O)c1	NCI/ADR-RES	SRB	–	–	GI50	> 100000 nM
C=C1CC[C@@H]2[C@](C)(CO)[C@H](O)CC[C@@]2(C)[C@@H]1C/C=C1/C(=O)OC[C@H]1O	SW480	MTT	–	72 h	pIC50	5.38
NNc1nc2c(Cl)cc(Cl)cc2c(=O)n1-c1ccc(F)cc1	SW480	MTT	–	48 h	pIC50	4.28
Cc1nc(NC(=O)N2CCC[C@H]2C(N)=O)sc1-c1ccnc(C(C)(C)C(F)(F)F)c1	HGC-27	ATP luminescence	–	5 days	pEC50	4.70
COc1cccc2c1C(=O)c1c(O)c3c(c(O)c1C2=O)C[C@@](O)(C(=O)CO)C[C@@H]3O[C@H]1C[C@H](N)[C@H](O)[C@H](C)O1	SW480	MTT	–	72 h	pIC50	7.05
Cc1n[nH]c2ccc3nc(-c4ccc(C(=O)NCCN(C)C)cc4F)c4c(c3c12)CCCCC4	Kasumi 1	–	–	72 h	GI50	397 nM
